Measurements from different studies.
Lines come from different studies, so protocols differ.
Target: Tyrosine-protein kinase TXK (TXK, Homo sapiens, UniProt P42681)
Sequence (P42681 1-527, as in one of the studies): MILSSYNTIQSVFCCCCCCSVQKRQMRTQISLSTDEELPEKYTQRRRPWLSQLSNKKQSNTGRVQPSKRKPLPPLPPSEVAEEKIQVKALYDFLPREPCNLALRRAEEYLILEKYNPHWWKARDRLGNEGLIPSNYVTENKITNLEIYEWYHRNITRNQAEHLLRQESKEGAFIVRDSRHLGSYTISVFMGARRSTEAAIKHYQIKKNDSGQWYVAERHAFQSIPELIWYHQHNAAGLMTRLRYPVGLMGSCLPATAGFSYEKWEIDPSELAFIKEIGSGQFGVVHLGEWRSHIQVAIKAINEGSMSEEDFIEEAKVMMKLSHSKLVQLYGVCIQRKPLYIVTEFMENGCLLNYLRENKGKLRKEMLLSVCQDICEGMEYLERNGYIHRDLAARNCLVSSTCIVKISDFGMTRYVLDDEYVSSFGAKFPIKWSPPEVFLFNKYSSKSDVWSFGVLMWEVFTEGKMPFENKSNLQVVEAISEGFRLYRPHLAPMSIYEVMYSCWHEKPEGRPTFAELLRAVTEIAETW

CC(C)(C)c1nc(-c2cccc(NS(=O)(=O)c3c(F)cccc3F)c2F)c(-c2ccnc(N)n2)s1  remaining activity (enzyme activity, inhibitor, radiometric; 1 µM): 88%
COc1cc(-c2cn(C3CCc4ccccc4N(CC(F)(F)F)C3=O)nn2)ccc1-n1ccc(C)n1 (stereo not shown)  remaining binding (binding, competition with immobilised ligand; 1 µM): 84%
CCOc1cc(-c2nncn2C)ccc1Nc1ncc2cc(C)nc(NCC(C)(C)C)c2n1  inhibition (enzyme activity, inhibitor, FRET; 1 µM): < 15%
COc1cc2ncnc(Nc3ccc(Oc4ccccc4)cc3C)c2cc1OC  inhibition (enzyme activity, inhibitor; 1 µM): 16%
NS(=O)(=O)c1cc(NC(=O)Cc2ccccc2)ccc1Oc1cccc(Cl)c1  remaining binding (binding, competition with immobilised ligand; 1 µM): 92%
CCCS(=O)(=O)Nc1ccc(F)c(C(=O)c2c[nH]c3ncc(-c4ccc(Cl)cc4)cc23)c1F  inhibition (enzyme activity, inhibitor; 1 µM): < 10%
c1nc2c(Nc3ccc4c(c3)OCCO4)nc(Nc3ccc4c(c3)OCCO4)nc2[nH]1  activity vs control (enzyme activity, inhibitor; 10 µM): 8%
O=C1Nc2ccc(Cl)cc2C1=Cc1cc(Cl)c(O)c(Cl)c1  remaining signal (cell-free assay; 0.5 µM): 86.6%
CN(C(=O)c1ccccc1)c1cc(N(C)c2ccc3c(c2)CCc2ccc(C(=O)NCCN4CCOCC4)cc2C3=O)ccc1F  remaining binding (binding, competition with immobilised ligand; 1 µM): 79%
Cc1sc(C(=O)NC2COC2)cc1-n1cc(NC(=O)Nc2c(F)cccc2Cl)cn1  remaining activity (enzyme activity, inhibitor; 10 µM): 76.7%
COc1cc(Cl)c(C(=O)N[C@@H](CN[C@H]2CC[C@@H](N)CC2)Cc2ccc(C#N)cc2)cc1-c1ccc(CN[C@H](C)c2ccc(C)cc2)o1  remaining activity (enzyme activity, inhibitor; 1 µM): 88%
O=C(NS(=O)(=O)c1ccc(NCC2CCOCC2)c([N+](=O)[O-])c1)c1ccc(N2CCN(Cc3ccc(C(F)(F)F)cc3-c3ccc(Cl)cc3)CC2)cc1Oc1cnc2[nH]ccc2c1  remaining binding (cell-free assay, competition with immobilised ligand; 1 µM): 94%
CC/C(=N\NC(=O)NCc1cccc(O)c1)c1ccc(O)c(C)c1O  inhibition (enzyme activity, inhibitor; 0.1 µM): -0.3%
CS(=O)(=O)CCNCc1ccc(-c2ccc3ncnc(Nc4ccc(OCc5cccc(F)c5)c(Cl)c4)c3c2)o1  remaining signal (cell-free assay; 0.5 µM): 110%
CCCOc1ccc(OC)c(F)c1C(=O)c1ccc(C(=O)N[C@@H]2CNC[C@H]2NC(=O)c2ccc3[nH]ncc3c2)cc1  remaining activity (enzyme activity, inhibitor; 10 µM): 64%
O=C(N[C@H]1CCCCC/C=C\C2C[C@@]2(C(=O)O)NC(=O)[C@@H]2C[C@@H](Oc3ccncc3)CN2C1=O)OC1CCCC1 (stereo partly shown)  remaining binding (binding, competition with immobilised ligand; 1 µM): 87%
Cc1cnc(NC2CCOCC2)nc1-n1cnc(C(=O)NC(CN)c2cc(F)cc(Cl)c2)c1 (stereo not shown)  remaining activity (enzyme activity, inhibitor, radiometric; 1 µM): 102%
O=C(NCc1ncc(C(F)(F)F)cc1Cl)c1ccc2c(c1)C1(CCS(=O)(=O)CC1)[C@@H](C1CC1)N2S(=O)(=O)c1ccc(F)cc1  remaining binding (binding, competition with immobilised ligand; 1 µM): 83%
O=C(Nc1cnn(-c2csc(C(=O)NC3COC3)c2)c1)Nc1ccccc1Cl  remaining activity (enzyme activity, inhibitor; 5 µM): 89.8%
